# Test results taken from ChEMBL document CHEMBL1149787, “Synthesis and cannabinoid activity of 1-substituted-indole-3-oxadiazole derivatives: novel agonists for the CB1 receptor” (Eur J Med Chem, 2008).
# The source made the active and inactive calls. No cut-off for these calls is given here.
# Legend:
# [1] = target: Cannabinoid receptor 1 (Mus musculus) (UniProt P47746); assay: Agonist activity at CB1 receptor in electrically-stimulated Swiss mouse vas deferens at 1.0 uM; assay type: functional, tissue-based
# Procedure, shortened: (§1)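 Electrically stimulated mouse vas deferens. Prostatic end tied between parallel field electrodes, epididymal end attached to an isometric force transducer. Tissue stretched by 0.5 g force, equilibrated 10 min, then stimulated with trains of three pulses (4 Hz, 0.5 ms, 100 V) every 20 s. Effect taken as % decrease of pre-drug twitch force; single concentrations expressed relative to vehicle.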
# [2] = target: Cannabinoid receptor 1 (Rattus norvegicus, UniProt P20272); assay: (§2) Displacement of [3H]SR141716A from CB1 receptor in Sprague-Dawley rat cerebellum membrane; assay type: tissue-based
# [3] = target: T1, Cannabinoid receptor 2 (Rattus norvegicus) (UniProt Q9QZN9); assay: Displacement of [3H]WIN-55212-2 from CB2 receptor in Sprague-Dawley rat spleen membrane at 10 uM; assay type: cell membranes
# T1 sequence (whole entry): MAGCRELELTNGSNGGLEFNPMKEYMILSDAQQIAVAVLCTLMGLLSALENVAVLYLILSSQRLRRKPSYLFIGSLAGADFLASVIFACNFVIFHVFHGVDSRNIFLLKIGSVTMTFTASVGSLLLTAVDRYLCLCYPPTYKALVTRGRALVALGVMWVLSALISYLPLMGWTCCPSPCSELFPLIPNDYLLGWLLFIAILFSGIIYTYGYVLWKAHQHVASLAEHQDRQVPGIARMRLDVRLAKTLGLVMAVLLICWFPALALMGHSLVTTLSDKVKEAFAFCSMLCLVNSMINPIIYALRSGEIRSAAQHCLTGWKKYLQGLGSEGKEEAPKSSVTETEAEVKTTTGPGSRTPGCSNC
# Procedure, shortened: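 Spleen membranes from Sprague Dawley rats (supernatant spun at 23,800g, pellet kept) in tris-HCl pH 7.4 with MgCl2 and EGTA. 30.0 µg protein per tube with 1.0 mg/mL BSA, 0.2 nM [3H]WIN-55,212-2 and test drug, triplicate, 30 °C for 90 min. Nonspecific binding defined with 1.0 µM unlabelled WIN-55,212-2. Filtration, scintillation counting, nonlinear regression; means of at least four estimates.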
# [4] = target: Cannabinoid receptor 1 (Rattus norvegicus) (UniProt P20272); assay: as §2; assay type: tissue-based
# [5] = target: T1, Cannabinoid receptor 2 (Rattus norvegicus); assay: (§3) Displacement of [3H]WIN-55212-2 from CB2 receptor in Sprague-Dawley rat spleen membrane; assay type: cell membranes
# [6] = target: Cannabinoid receptor 1 (Homo sapiens, UniProt P21554); assay: Agonist activity at CB1 receptor; assay type: functional
# [7] = target: Cannabinoid receptor 1 (Mus musculus) (UniProt P47746); assay: Agonist activity at CB1 receptor in electrically-stimulated Swiss mouse vas deferens; assay type: functional, tissue-based; procedure, shortened: as §1
# [8] = target: T2, Cannabinoid receptor 2 (Rattus norvegicus, UniProt Q9QZN9); assay: as §3; assay type: cell membranes
# T2 sequence (Q9QZN9 whole entry): T1 sequence (whole entry)
# [9] = Selectivity for CB2 receptor over CB1 receptor
# [10] = target: Cannabinoid receptor 2 (Homo sapiens, UniProt P34972); assay: Activity at CB2 receptor
# Sequence of Cannabinoid receptor 2 (Homo sapiens, UniProt P34972) (P34972 whole entry): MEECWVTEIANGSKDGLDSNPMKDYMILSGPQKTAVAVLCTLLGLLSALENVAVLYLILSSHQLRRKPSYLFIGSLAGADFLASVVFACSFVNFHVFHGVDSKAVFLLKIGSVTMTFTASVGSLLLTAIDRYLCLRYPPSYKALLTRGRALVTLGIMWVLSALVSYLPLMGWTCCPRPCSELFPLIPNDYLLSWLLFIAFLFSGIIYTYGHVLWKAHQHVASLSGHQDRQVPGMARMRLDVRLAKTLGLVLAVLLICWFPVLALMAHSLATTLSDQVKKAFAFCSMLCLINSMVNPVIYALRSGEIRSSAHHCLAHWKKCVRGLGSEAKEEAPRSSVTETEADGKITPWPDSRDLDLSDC
# Sequence of Cannabinoid receptor 1 (Mus musculus) (P47746 whole entry): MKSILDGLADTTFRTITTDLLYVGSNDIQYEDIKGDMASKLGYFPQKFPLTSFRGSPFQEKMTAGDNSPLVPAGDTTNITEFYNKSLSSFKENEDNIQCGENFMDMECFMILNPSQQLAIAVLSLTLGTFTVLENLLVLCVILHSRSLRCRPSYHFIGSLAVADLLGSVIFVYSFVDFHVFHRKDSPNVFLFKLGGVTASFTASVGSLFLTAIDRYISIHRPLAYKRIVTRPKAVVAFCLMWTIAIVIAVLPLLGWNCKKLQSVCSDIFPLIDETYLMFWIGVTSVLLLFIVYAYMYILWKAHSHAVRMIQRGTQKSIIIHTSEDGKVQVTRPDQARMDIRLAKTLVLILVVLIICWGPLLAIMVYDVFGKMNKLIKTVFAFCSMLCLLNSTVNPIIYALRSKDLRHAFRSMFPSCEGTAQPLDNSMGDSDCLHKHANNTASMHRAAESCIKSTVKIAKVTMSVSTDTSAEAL
# Sequence of Cannabinoid receptor 1 (Rattus norvegicus, UniProt P20272) (P20272 whole entry): as the sequence (P47746 whole entry) above, with D95E counted along it
# Sequence of Cannabinoid receptor 1 (Homo sapiens, UniProt P21554) (P21554 whole entry): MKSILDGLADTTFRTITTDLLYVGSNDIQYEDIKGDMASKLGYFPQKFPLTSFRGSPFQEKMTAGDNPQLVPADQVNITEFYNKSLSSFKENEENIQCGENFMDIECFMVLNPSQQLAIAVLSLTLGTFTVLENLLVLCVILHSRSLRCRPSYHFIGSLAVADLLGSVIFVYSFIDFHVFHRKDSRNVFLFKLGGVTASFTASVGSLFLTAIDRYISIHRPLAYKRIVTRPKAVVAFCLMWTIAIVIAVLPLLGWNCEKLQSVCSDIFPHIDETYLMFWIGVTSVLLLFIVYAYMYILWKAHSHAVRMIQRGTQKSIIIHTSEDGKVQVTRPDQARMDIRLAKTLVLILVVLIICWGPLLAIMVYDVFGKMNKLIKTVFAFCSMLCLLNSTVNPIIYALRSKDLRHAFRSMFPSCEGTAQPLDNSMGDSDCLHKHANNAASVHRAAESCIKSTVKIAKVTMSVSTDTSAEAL
# Sequence of Cannabinoid receptor 1 (Rattus norvegicus) (P20272 whole entry): as the sequence (P47746 whole entry) above, with D95E counted along it
SMILES,inhibition [1] [%],IC50 [2] [µM],further results
Brc1ccc(Cc2noc(-c3cn(CCN4CCOCC4)c4ccccc34)n2)cc1,58,6.2,–
CCCCCn1cc(-c2nc(Cc3ccccc3)no2)c2ccccc21,100,8.8,–
c1csc(Cc2noc(-c3cn(CCN4CCOCC4)c4ccccc34)n2)c1,81,6.8,–
c1ccc(-c2ccc(-c3noc(-c4cn(CCN5CCOCC5)c5ccccc45)n3)cc2)cc1,11.4,1.52,inhibition [3]: 14%
c1ccc(Cc2noc(-c3cn(CCN4CCOCC4)cn3)n2)cc1,46.8,–,Activity [4]: inactive
O=C(Cn1cc(-c2nc(-c3ccccc3)no2)c2ccccc21)N1CCOCC1,-5.29,–,Activity [5]: inactive
COc1ccc(C(=O)c2c3n(c4ccccc24)C(CN2CCOCC2)CC3)cc1 (stereo unspecified),–,–,IC50 [6]: 0.00032 µM
c1ccc(Cc2noc(-c3cn(CCN4CCCC4)c4ccccc34)n2)cc1,–,–,agonist potency (pEC50) [7]: 7.2
c1ccc2cc(Cc3noc(-c4cn(CCN5CCOCC5)c5ccccc45)n3)ccc2c1,95.6,–,–
COc1ccc(Cc2noc(-c3cn(CCN4CCOCC4)c4ccccc34)n2)cc1,39.2,–,–
O=C(O)CCCCn1cc(-c2nc(Cc3ccc4ccccc4c3)no2)c2ccccc21,53.6,–,–
O=C(Cn1cc(-c2nc(Cc3ccccc3)no2)c2ccccc21)N1CCOCC1,17,–,Activity [5]: inactive
c1ccc2cc(Cc3noc(-c4cn(CCN5CCCC5)c5ccccc45)n3)ccc2c1,78.6,–,–
c1ccc(Cc2noc(-c3cn(CCN4CCCCC4)c4ccccc34)n2)cc1,–,5.6,agonist potency (pEC50) [7]: 5.6
COc1ccc(C(=O)c2c(C)n(CCN3CCOCC3)c3ccccc23)cc1 [PRAVADOLINE],–,–,IC50 [6]: 0.453 µM
O=C1NC(Cn2cc(-c3nc(Cc4ccccc4)no3)c3ccccc32)CO1 (stereo unspecified),15.8,6.1,–
c1ccc(Cc2noc(-c3cn(CCN4CCOCC4)c4ccccc34)n2)cc1,–,2.62,IC50 [8]: 1.1 µM; agonist potency (pEC50) [7]: 7
O=C(c1nc(-c2ccccc2)no1)c1cn(CCN2CCOCC2)c2ccccc12,44.3,–,Activity [5]: inactive
CC(=O)Oc1cn(CCN2CCOCC2)c2ccccc12,81.8,–,–
O=C(c1nc(Cc2ccccc2)no1)c1cn(CCN2CCOCC2)c2ccccc12,22.4,–,–
Clc1ccccc1Cc1noc(-c2cn(CCN3CCOCC3)c3ccccc23)n1,95,7.4,–
CCCCC(C)(C)c1cc(O)c2c(c1)OC(C)(C)[C@H]1CC=C(CO)C[C@H]21,–,3.22,–
c1ccc(-c2noc(-c3cn(CCN4CCOCC4)c4ccccc34)n2)cc1,–,0.25,IC50 [8]: 4.03 µM; agonist potency (pEC50) [7]: 6.47
CCOC(=O)CCCCn1cc(-c2nc(Cc3ccc4ccccc4c3)no2)c2ccccc21,41.6,–,–
Cc1c(CCN2CCOCC2)c2ccccc2n1C(=O)c1cccc2ccccc12,–,–,Selectivity ratio [9]: 160; Ki [10]: 0.0085 µM
O=C(Cn1cc(-c2nc(Cc3ccccc3Cl)no2)c2ccccc21)N1CCOCC1,–,–,Activity [4]: inactive
COc1ccc2c(c1)c(CCN1CCOCC1)c(C)n2C(=O)c1cccc(Cl)c1Cl,–,–,Selectivity ratio [9]: 160
c1ccc(CCc2noc(-c3cn(CCN4CCOCC4)c4ccccc34)n2)cc1,90,6.8,–
